Measurements taken from ChEMBL document CHEMBL1131483, “Discovery of novel pyridinopolyamines with potent antimicrobial activity: deconvolution of mixtures synthesized by solution-phase combinatorial chemistry” (1998).
≈ marks a conversion by molar mass, not a printed value.

Tests used:
Type in all cases: functional
[1] = test system: Candida albicans; test: Minimum inhibitory concentration of Candida albicans growth.
How it was run: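 Candida albicans ATCC 10231 in YM broth at 22 °C. Overnight culture added to sample in 4% DMSO in water, about 1 × 10^5 cells/well, 150 μL, duplicate. Growth scored visually at 48 h. MIC is reported as a concentration range: full inhibition at the upper value, viable cells at the lower. Amphotericin B was the positive control.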

[2] = test system: Escherichia coli; test: (§1) Minimum inhibitory concentration of Escherichia coli growth.
[3] = test system: Escherichia coli; test: as §1; remark: listed apart in the source
[4] = test system: Enterococcus faecalis; test: Minimum inhibitory concentration of Enterococcus faecalis growth.
How it was run: (§2)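 Broth-microdilution at 37 °C. Strains and media: E. faecalis ATCC 29212 in Todd-Hewitt, K. pneumoniae ATCC 13883 and P. vulgaris ATCC 8427 in nutrient broth, S. aureus ATCC 25923 in trypticase soy broth. About 1 × 10^7 cells/well, sample in 4% DMSO in water, duplicate. A595 read at 24 h versus a no-compound well. MIC is reported as a range. Ampicillin and tetracycline were controls.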

[5] = test system: Klebsiella pneumoniae; test: Minimum inhibitory concentration of Klebsiella pneumoniae growth.; how it was run: as §2
[6] = test system: Proteus vulgaris; test: Minimum inhibitory concentration of Proteus vulgaris growth.; how it was run: as §2
[7] = test system: Pseudomonas aeruginosa; test: Minimum inhibitory concentration of Pseudomonas aeruginosa growth.
How it was run: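 Pseudomonas aeruginosa ATCC 27853 in nutrient broth at 37 °C. About 1 × 10^7 cells/well, sample in 4% DMSO in water, 150 μL, duplicate. Growth relative to an untreated well was read at A595 after 24 h. MIC is given as a range, complete inhibition at the higher concentration. Ciprofloxacin was the positive control.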

[8] = test system: Streptococcus pyogenes; test: Minimum inhibitory concentration of Streptococcus pyogenes (wt) growth.
How it was run: (§3)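 Streptococcus pyogenes in Todd-Hewitt broth at 37 °C. The tier II strain is ATCC 49399. Overnight culture at about 1 × 10^7 cells/well, sample in 4% DMSO in water, duplicate. Percent growth versus a no-compound well by A595 at 24 h. MIC is a concentration range: full inhibition at the upper value, growth at the lower. Ampicillin and tetracycline were controls.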

[9] = test system: Streptococcus pyogenes; test: Minimum inhibitory concentration of Streptococcus pyogenes growth.; how it was run: as §3
[10] = test system: Staphylococcus aureus; test: Minimum inhibitory concentration of Staphylococcus aureus growth.; how it was run: as §2
[11] = Escherichia coli, read-out: MIC
[12] = Streptococcus pyogenes, read-out: MIC

| SMILES | MIC ([1]; Candida albicans) | MIC [2] | MIC [3, 11] | MIC [4] | MIC [5] | MIC [6] | MIC [7] | MIC [8] | MIC [9, 12] | MIC [10] | MIC [1] | MIC [3] | MIC [9] |
| --- | --- | --- | --- | --- | --- | --- | --- | --- | --- | --- | --- | --- | --- |
| COC(=O)c1cccc(CN(CCNCCCO)Cc2cccc(CN(Cc3cccc(C(=O)OC)c3)Cc3cccc(C(=O)OC)c3)n2)c1 | 50 µM (≈ 34.1 µg/mL) | 25 µM (≈ 17.1 µg/mL) | 20 µM (≈ 13.7 µg/mL) | > 100 µM |  |  |  | 12 µM (≈ 8.19 µg/mL) | 10 µM (≈ 6.83 µg/mL) | 25 µM (≈ 17.1 µg/mL) |  |  |  |
| COC(=O)c1cccc(CN(Cc2cccc(C(F)(F)F)c2)Cc2cccc(CN(CCNCCCO)Cc3cccc(C(F)(F)F)c3)n2)c1 | > 100 µM | > 100 µM | 6 µM (≈ 4.22 µg/mL) | 6 µM (≈ 4.22 µg/mL) | > 100 µM | > 100 µM | > 100 µM | 6 µM (≈ 4.22 µg/mL) | 3 µM (≈ 2.11 µg/mL) | 12 µM (≈ 8.43 µg/mL) |  |  |  |
| O=[N+]([O-])c1cccc(CN(Cc2cccc(C(F)(F)F)c2)Cc2cccc(CN(CCNCCCO)Cc3cccc(C(F)(F)F)c3)n2)c1 | > 100 µM | > 100 µM | 6 µM (≈ 4.14 µg/mL) | 6 µM (≈ 4.14 µg/mL) | > 100 µM | > 100 µM | > 100 µM | 6 µM (≈ 4.14 µg/mL) | 3 µM (≈ 2.07 µg/mL) | 6 µM (≈ 4.14 µg/mL) | > 100 µM | 5 µM (≈ 3.45 µg/mL) | 5 µM (≈ 3.45 µg/mL) |
| OCCCN(CCN(Cc1ccccc1)Cc1cccc(CN(Cc2ccccc2)Cc2ccccc2)n1)Cc1ccccc1 | 5 µM (≈ 2.99 µg/mL) |  | 25 µM (≈ 15 µg/mL) |  |  |  |  |  | 25 µM (≈ 15 µg/mL) |  |  |  |  |
| Cc1cccc(CN(CCNCCCO)Cc2cccc(CN(Cc3cccc([N+](=O)[O-])c3)Cc3cccc(C(F)(F)F)c3)n2)c1 | 50 µM (≈ 31.8 µg/mL) | > 100 µM | 25 µM (≈ 15.9 µg/mL) | 6 µM (≈ 3.81 µg/mL) | > 100 µM | > 100 µM | > 100 µM | 6 µM (≈ 3.81 µg/mL) | 5 µM (≈ 3.18 µg/mL) | 6 µM (≈ 3.81 µg/mL) |  |  |  |
| O=[N+]([O-])c1cccc(CN(CCNCCCO)Cc2cccc(CN(Cc3cccc([N+](=O)[O-])c3)Cc3cccc([N+](=O)[O-])c3)n2)c1 | > 100 µM | > 100 µM | 10 µM (≈ 6.44 µg/mL) | > 100 µM | > 100 µM | > 100 µM | > 100 µM | 12 µM (≈ 7.72 µg/mL) | 5 µM (≈ 3.22 µg/mL) | 12 µM (≈ 7.72 µg/mL) |  |  |  |
| Cc1cccc(CN(CCNCCCO)Cc2cccc(CN(Cc3cccc(C(F)(F)F)c3)Cc3cccc(C(F)(F)F)c3)n2)c1 | > 100 µM | > 100 µM | 25 µM (≈ 16.5 µg/mL) | 6 µM (≈ 3.95 µg/mL) | > 100 µM | > 100 µM | > 100 µM | 6 µM (≈ 3.95 µg/mL) | 5 µM (≈ 3.29 µg/mL) | 12 µM (≈ 7.9 µg/mL) |  |  |  |
| OCCCNCCN(Cc1cccc(C(F)(F)F)c1)Cc1cccc(CN(Cc2cccc(F)c2)Cc2cccc(C(F)(F)F)c2)n1 | > 100 µM | > 100 µM | 6 µM (≈ 3.98 µg/mL) | 6 µM (≈ 3.98 µg/mL) | > 100 µM | > 100 µM | > 100 µM | 6 µM (≈ 3.98 µg/mL) | 6 µM (≈ 3.98 µg/mL) | 12 µM (≈ 7.95 µg/mL) |  |  |  |
| Cc1cccc(CN(Cc2cccc(C(F)(F)F)c2)Cc2cccc(CN(CCNCCCO)Cc3cccc(C(F)(F)F)c3)n2)c1 | > 100 µM | > 100 µM | 3 µM (≈ 1.98 µg/mL) | 6 µM (≈ 3.95 µg/mL) | 100 µM (≈ 65.9 µg/mL) | > 100 µM | > 100 µM | 6 µM (≈ 3.95 µg/mL) | 3 µM (≈ 1.98 µg/mL) | 12 µM (≈ 7.9 µg/mL) |  |  |  |
| OCCCNCCN(Cc1cccc(C(F)(F)F)c1)Cc1cccc(CN(Cc2cccc(C(F)(F)F)c2)Cc2cccc(C(F)(F)F)c2)n1 | > 100 µM | > 100 µM | 5 µM (≈ 3.56 µg/mL) | > 100 µM | > 100 µM | > 100 µM | > 100 µM | 12 µM (≈ 8.55 µg/mL) | 5 µM (≈ 3.56 µg/mL) | 6 µM (≈ 4.28 µg/mL) |  |  |  |

The remaining lines, values ahead:

| MIC ([1]; Candida albicans) | MIC [2] | MIC [3, 11] | MIC [4] | MIC [5] | MIC [6] | MIC [7] | MIC [8] | MIC [9, 12] | MIC [10] | MIC [1] | MIC [3] | MIC [9] | SMILES |
| --- | --- | --- | --- | --- | --- | --- | --- | --- | --- | --- | --- | --- | --- |
| 50 µM (≈ 25.4 µg/mL) | 12 µM (≈ 6.1 µg/mL) | 10 µM (≈ 5.09 µg/mL) | 12 µM (≈ 6.1 µg/mL) | 50 µM (≈ 25.4 µg/mL) | 50 µM (≈ 25.4 µg/mL) | 50 µM (≈ 25.4 µg/mL) | 6 µM (≈ 3.05 µg/mL) | 5 µM (≈ 2.54 µg/mL) | 25 µM (≈ 12.7 µg/mL) |  |  |  | OCCCNCCN(Cc1ccccc1)Cc1cccc(CN(Cc2ccccc2)Cc2ccccc2)n1 |
| 50 µM (≈ 28.1 µg/mL) | 12 µM (≈ 6.75 µg/mL) | 5 µM (≈ 2.81 µg/mL) | 25 µM (≈ 14.1 µg/mL) |  |  |  | 6 µM (≈ 3.38 µg/mL) | 5 µM (≈ 2.81 µg/mL) | 12 µM (≈ 6.75 µg/mL) |  |  |  | OCCCNCCN(Cc1cccc(F)c1)Cc1cccc(CN(Cc2cccc(F)c2)Cc2cccc(F)c2)n1 |
| < 12.5 µM | > 100 µM | 5 µM (≈ 3.04 µg/mL) | 6 µM (≈ 3.65 µg/mL) | 25 µM (≈ 15.2 µg/mL) | > 100 µM | > 100 µM | 6 µM (≈ 3.65 µg/mL) | 5 µM (≈ 3.04 µg/mL) | 6 µM (≈ 3.65 µg/mL) |  |  |  | Cc1cccc(CN(CCNCCCO)Cc2cccc(CN(Cc3cccc(F)c3)Cc3cccc(C(F)(F)F)c3)n2)c1 |
| < 12.5 µM | > 100 µM | 25 µM (≈ 15.1 µg/mL) | 6 µM (≈ 3.63 µg/mL) | 12 µM (≈ 7.26 µg/mL) | > 100 µM | > 100 µM | 6 µM (≈ 3.63 µg/mL) | 5 µM (≈ 3.02 µg/mL) | 6 µM (≈ 3.63 µg/mL) |  |  |  | Cc1cccc(CN(CCNCCCO)Cc2cccc(CN(Cc3cccc(C)c3)Cc3cccc(C(F)(F)F)c3)n2)c1 |
| < 12.5 µM | > 100 µM | 25 µM (≈ 16.2 µg/mL) | 6 µM (≈ 3.89 µg/mL) | > 100 µM | > 100 µM | > 100 µM | 6 µM (≈ 3.89 µg/mL) | 5 µM (≈ 3.24 µg/mL) | 12 µM (≈ 7.79 µg/mL) |  |  |  | COC(=O)c1cccc(CN(Cc2cccc(C(F)(F)F)c2)Cc2cccc(CN(CCNCCCO)Cc3cccc(C)c3)n2)c1 |
| 12 µM (≈ 6.61 µg/mL) | 6 µM (≈ 3.3 µg/mL) | 5 µM (≈ 2.75 µg/mL) | 6 µM (≈ 3.3 µg/mL) | > 100 µM | > 100 µM | > 100 µM | 6 µM (≈ 3.3 µg/mL) | 5 µM (≈ 2.75 µg/mL) | 6 µM (≈ 3.3 µg/mL) |  |  |  | Cc1cccc(CN(CCNCCCO)Cc2cccc(CN(Cc3cccc(C)c3)Cc3cccc(C)c3)n2)c1 |
| > 100 µM |  | > 100 µM |  |  |  |  |  | > 100 µM |  |  |  |  | NCc1cccc(CNCCNCCCO)n1 |
| > 100 µM | > 100 µM | 3 µM (≈ 1.93 µg/mL) | 12 µM (≈ 7.74 µg/mL) | 50 µM (≈ 32.2 µg/mL) | > 100 µM | > 100 µM | 12 µM (≈ 7.74 µg/mL) | 3 µM (≈ 1.93 µg/mL) | 25 µM (≈ 16.1 µg/mL) |  |  |  | OCCCNCCN(Cc1cccc(C(F)(F)F)c1)Cc1cccc(CN(Cc2ccccc2)Cc2cccc(C(F)(F)F)c2)n1 |
| < 12.5 µM | 25 µM (≈ 14.8 µg/mL) | 5 µM (≈ 2.95 µg/mL) | 6 µM (≈ 3.54 µg/mL) | 12 µM (≈ 7.09 µg/mL) | > 100 µM | > 100 µM | 6 µM (≈ 3.54 µg/mL) | 5 µM (≈ 2.95 µg/mL) | 6 µM (≈ 3.54 µg/mL) |  |  |  | Cc1cccc(CN(CCNCCCO)Cc2cccc(CN(Cc3ccccc3)Cc3cccc(C(F)(F)F)c3)n2)c1 |
